Hits are enriched below; roughly 3.5% of the tested compounds scored in any of these assays.
RGS4 inh – human RGS4 inhibition; P49798; HEK293 M3R/RGS4 inducible, Fluo-4 calcium flux; active compounds read high; triggered by carbachol at its EC20; B-score at 10 µM; 310,000 compounds, 0.45% hits;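 active = B-score, a plate-corrected calcium signal, over three deviations above library mean, with baseline fluorescence within five deviations of library mean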;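 note: RGS4 expression induced by doxycycline in cells with stable M3 receptor; B-score is computed from the integrated fluorescence ratio over baseline after carbachol; higher B-score means a larger calcium signal and so more RGS4 inhibition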
Target sequence (P49798 whole entry, looked up): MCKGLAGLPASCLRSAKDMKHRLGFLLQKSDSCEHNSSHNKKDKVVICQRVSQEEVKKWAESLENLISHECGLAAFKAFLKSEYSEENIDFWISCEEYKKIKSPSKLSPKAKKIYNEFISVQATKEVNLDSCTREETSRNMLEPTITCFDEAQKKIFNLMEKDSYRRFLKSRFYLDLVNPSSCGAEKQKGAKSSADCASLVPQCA
MrgX1 antag – blocks BAM8-22 activation of human MrgX1 receptor. MRGX1-HEK293 calcium flux, Fluo-4, BAM8-22 antagonism; active compounds read low. AID 588676. B-score at 10 µM. Q96LB2. 310,000 compounds, 1.3% hits;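 active = calcium-response B-score plate-corrected more than 3 library SD below zero, starting fluorescence within 5 deviations, no agonist response on first addition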;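 note: peak minus trough fluorescence over baseline after final BAM8-22 challenge near maximal dose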
Target sequence (Q96LB2 whole entry, looked up): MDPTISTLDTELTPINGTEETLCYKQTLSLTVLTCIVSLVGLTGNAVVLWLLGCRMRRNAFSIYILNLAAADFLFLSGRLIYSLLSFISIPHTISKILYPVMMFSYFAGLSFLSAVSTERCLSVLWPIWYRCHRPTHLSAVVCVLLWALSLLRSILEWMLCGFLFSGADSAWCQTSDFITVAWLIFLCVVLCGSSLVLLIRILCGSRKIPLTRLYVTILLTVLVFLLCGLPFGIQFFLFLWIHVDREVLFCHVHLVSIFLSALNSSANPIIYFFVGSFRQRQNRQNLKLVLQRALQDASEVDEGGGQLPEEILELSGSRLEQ
MrgX1 PAM – human MrgX1 positive allosteric modulation, primary screen. MrgX1-HEK293, Fluo-4 calcium flux, FDSS; active compounds read high. 310,000 compounds, 0.63% hits. Q96LB2. B-score at 10 µM. AID 588675;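 active = plate-corrected calcium response at least 3 library SD above typical, normal starting fluorescence, not activating the receptor alone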;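 note: compound read alongside a low EC10 to EC30 dose of BAM8-22 agonist; peak minus trough fluorescence over baseline measured at the second addition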
RGS4 act – potentiators or activators of RGS4; HEK293 M3R/inducible RGS4, carbachol calcium flux Fluo4; active compounds read low; B-score at 10 µM; 310,000 compounds, 0.92% hits;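 active = B-score of the integrated calcium signal more than 4 SD below the library mean, with starting fluorescence not abnormally high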;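 note: negative B-score means reduced calcium response which marks RGS4 activation or potentiation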
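Assay system: HEK293 FlpIn-TREx cells, stable M3R, doxycycline-inducible RGS4 / Probe or stimulus: carbachol, ECmax concentration / Times: overnight RGS4 induction, 30 min dye load 37 °C, 20 min compound RT / Signal: kinetic calcium fluorescence imaging with Fluo4-AM dye, 2 µM / Measure: Agonist-evoked peak-minus-minimum fluorescence over baseline, integrated ratio, B score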
MrgX1 ag – activates human MrgX1 receptor signaling. 310,000 compounds, 0.44% hits. B-score at 10 µM. MrgX1-HEK293 cells, Fluo-4 calcium fluorescence, agonist mode; active compounds read high;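 active = calcium response B-score plate-corrected fluorescence ratio at least 3 library SD, with starting fluorescence B-score inside 5 SD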
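Material: MrgX1-expressing HEK293 cells / Dosing: compound as first of three additions / Incubation: overnight seeding, then 1 h dark dye loading / Signal: Fluo-4 NW calcium fluorescence / Evaluation: B-scored fluorescence response ratio / Benchmarks: positive and negative control wells on each plate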
RGS4 block valid – validation of RGS4 inhibitors; shares compounds with RGS4 inh; HEK293 M3R/RGS4, carbachol calcium Fluo-4 fluorescence; carbachol added at its EC20; 0 = buffer wells, 100 = carbachol control; calcium response, % at 10 µM; 1,700 compounds, 65% hits; AID 492999;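 active = duplicate-averaged calcium response above the buffer-only control mean plus 5 SD of those controls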;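 note: integrated fluorescence ratio F max minus min over baseline F0; higher response in RGS4-induced cells means RGS4 inhibition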
M3R Ca ctr – non-induced cell nonspecific activity of RGS4 inhibitors. shares compounds with RGS4 inh. HEK293 M3R non-induced, carbachol calcium Fluo-4; submaximal (EC20) carbachol stimulus; buffer wells 0%, carbachol control wells 100%. activity (percent), % at 10 µM. 1,900 compounds, 20% hits; call rule not given here;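 note: RGS4 induction absent so cells express M3R without RGS4; higher means more calcium signal and flags a non-specific hit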
RGS4 inh ctr2 – signal in non-induced cells without carbachol, RGS4 inhibitor counter-screen | shares compounds with RGS4 inh | HEK293 M3R/RGS4 non-induced, Fluo-4 calcium, no carbachol; normalised: buffer wells 0%, carbachol wells 100% | calcium response (agonist-mode artifact), % at 10 µM | 1,900 compounds, 22% hits | AID 493001;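 active = duplicate-averaged calcium rise in uninduced cells above buffer wells' mean plus 5 SD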
A number is an active result; - = inactive; . = no result shown.

SMILES | RGS4 inh | MrgX1 antag | MrgX1 PAM | RGS4 act | MrgX1 ag | RGS4 block valid | M3R Ca ctr | RGS4 inh ctr2
O=c1cc(-c2ccc(Cl)cc2)nc(N2CCN(c3ccccc3)CC2)[nH]1 | 9.74 | - | - | - | - | - | 32.0% | -
Cc1c(-c2c(C#N)c(N)nc3c2CCCCCC3)cnn1C | - | - | - | - | - | . | . | .
O=c1[nH]c(-c2ccccc2Cl)nc2c1sc(=S)n2-c1ccccc1 | 5.1 | . | . | - | . | 12% | - | -
CCCCNc1c(C(=O)OCC)c(C)nc2c1cnn2CC | 10 | - | - | - | - | 7.5% | 28% | -
CCn1c(SCc2ccc(Cl)cc2)nc2nc3c(cc2c1=O)CCCC3 | - | - | - | - | - | . | . | .
COc1cc(/C=C/C(=O)OCN2C(=O)c3ccccc3C2=O)ccc1OC(F)F | - | - | - | - | - | . | . | .
Cc1ccccc1NCC(=O)N/N=C/c1c(C)c(C(=O)c2ccc(Cl)cc2)n2ccccc12 | - | - | - | - | - | - | - | 31%
O=[N+]([O-])c1ccc(Cl)c(S(=O)(=O)Nc2ccc(-c3ccc(N4CCCC4)nn3)cc2)c1 | - | - | - | - | - | . | . | .
COc1ccccc1CC(=O)Nc1ccc(Cl)cc1C(=O)O | - | - | - | - | - | . | . | .
CC(NC(=O)CN1CCCC1)C12CC3CC(CC(C3)C1)C2 (centres undefined) | - | - | - | - | - | . | . | .
O=C(CCCCCNc1nc(=S)[nH]c2ccccc12)NCCc1c[nH]c2ccccc12 | - | - | - | - | - | . | . | .
c1ccc(-c2nnsc2-c2ccccc2)cc1 | - | - | - | - | - | . | . | .
COc1ccc(-n2c(SCC#N)nnc2-c2ccc(NS(=O)(=O)c3ccc(C)cc3)cc2)cc1 | 7.2 | - | - | - | - | 13% | - | -
Cc1c(C(C)C)c(=O)n(-c2ccc(S(=O)(=O)NC3CC3)cc2)n1C | - | - | - | - | - | . | . | .
O=c1oc2ccccc2nc1/C=C(O)/C=C/c1ccc(F)cc1 | - | - | - | - | - | . | . | .
Cc1ccc(C(CCN(Cc2ccccc2)C(=O)c2ccco2)c2ccco2)cc1 (centres undefined) | - | - | - | - | - | . | . | .
Cc1ccc(NC(=O)C2CCCN(c3cnccn3)C2)c(C)c1 (centres undefined) | - | - | - | - | - | . | . | .
CCOc1ccc(NC(=O)C2C3CCC4C(CCC32)C4(Cl)Cl)cc1 (centres undefined) | - | - | - | - | - | . | . | .
CC(=O)Nc1cccc(C(=O)OCC(=O)Nc2c(C)nn(-c3ccccc3)c2C)c1 | - | - | - | - | - | . | . | .
NC1=NC(=Nc2ccc(Cl)cc2)c2ccccc21 | 8 | - | - | - | - | 8.0% | - | -
Cc1nc2c(-c3ccc(F)cc3)c(C)nn2c(C)c1CCC(=O)NC(C)CCc1ccco1 (centres undefined) | - | - | - | - | - | . | . | .
O=C(CN1C2CCCC1CC(NC(=O)C1CCCCC1)C2)Nc1ccccc1 (centres undefined) | - | - | - | - | - | . | . | .
CCOc1cccc2sc(NC(=O)CC)nc12 | - | - | - | - | - | . | . | .
Cc1noc(NS(=O)(=O)c2ccc(N/C=C/C(=O)c3ccncc3)cc2)c1C | - | - | - | - | - | - | - | -
CCCCNC(=S)N(CCO)Cc1cc2cc3c(cc2[nH]c1=O)OCCO3 | - | - | - | - | - | - | - | -
SMILES | RGS4 inh | MrgX1 antag | MrgX1 PAM | RGS4 act | MrgX1 ag | RGS4 block valid | M3R Ca ctr | RGS4 inh ctr2
CCOC(=O)C1=C(C)NC(=O)NC1c1ccc(-c2ccc(Cl)cc2)o1 (centres undefined) | - | - | - | - | - | . | . | .
COc1cccc(CN2CCN(Cc3cc(OC)c(OC)cc3OC)CC2)c1 | - | - | - | - | - | . | . | .
Cc1cn(CCOc2ccc(Cl)cc2)c(=O)[nH]c1=O | - | - | - | - | - | . | . | .
Cc1ccnc(NC(=O)CNC(=O)COc2ccccc2)c1 | - | - | - | - | - | . | . | .
COCC(C)NC(=O)c1ccc(CN2CCc3ccccc3C2)cc1 (centres undefined) | - | - | - | - | - | . | . | .
O=C(NCCCN1CCCCC1)C1CCC(CNS(=O)(=O)c2cccc3nsnc23)CC1 (centres undefined) | - | - | - | - | - | . | . | .
CCOC(=O)CCCNC(=O)CCNC(=O)c1ccc(OC(C)C)cc1 | - | - | - | - | - | . | . | .
COc1cc(C=C(C(C)=O)C(C)=O)ccc1O | 5.4 | - | - | - | - | 6.0% | - | -
COc1ccc(/C=N/n2c(C)nnc2C)c(OC)c1 | - | - | - | - | - | . | . | .
COc1cccc(C(=O)C2CCCN(Cc3cn(C)nc3-c3ccccc3)C2)c1 (centres undefined) | - | - | - | - | - | . | . | .
CCOC(=O)N1CCc2c(sc3c2C(=O)NC(c2ccccc2)N3)C1 (centres undefined) | - | - | - | - | - | . | . | .
Cc1ccc(Nc2nc(N)nc(CN3CCN(c4ccccc4)CC3)n2)cc1Cl | 6.6 | - | - | - | - | 14% | - | -
CC1(C)CC(=O)c2cc(O)ccc2O1 | - | - | - | - | - | . | . | .
Cc1ccnc(NS(=O)(=O)c2ccc(NC(=O)CC(C)c3ccccc3)cc2)n1 (centres undefined) | 6.2 | - | - | - | - | 5.0% | - | -
Cc1nnsc1C(=O)N1CCCC(C(=O)c2ccc(C(F)(F)F)cc2)C1 (centres undefined) | - | - | - | - | - | . | . | .
COc1ccc(NC2=C(NCCO)C(=O)c3ccccc3C2=O)cc1 | - | - | - | - | - | . | . | .
Cc1ccc(C)c(NS(=O)(=O)c2ccc(-c3cnc(C4CC4)o3)cc2)c1 | - | - | - | - | - | . | . | .
COc1ccc(NC(=S)N(CCCN2CCCC2)Cc2ccco2)cc1 | - | - | - | - | - | . | . | .
CCNC(=O)C(=O)c1c(-c2ccccc2)[nH]c2ccccc12 | - | - | - | - | - | . | . | .
CNc1nc(N)c([N+](=O)[O-])c(NC2CCCCC2)n1 | 6 | - | - | - | - | 32% | 39% | -
C#CCOc1ccc(/C=C2/C(=O)NN(c3ccc(F)cc3)C2=O)cc1OC | - | - | - | - | - | . | 30.0% | -
O=C(O)c1ccc(Cl)c2c1C1C=CCC1C(c1ccccn1)N2 (centres undefined) | - | - | - | - | - | . | . | .
Cc1cn(-c2ccc(Br)cc2)[nH]c1=O | - | - | - | - | - | . | . | .
c1ccc(COC2CCCN(Cc3nc(-c4cnccn4)no3)C2)nc1 (centres undefined) | - | - | - | - | - | . | . | .
O=Nc1c(O)n(Cc2cccc(Cl)c2)c2ccccc12 | 6.4 | - | - | - | - | 16% | 37% | -

Bioassay records from PubChem.
